Assay results gathered from unrelated publications.
Compare with care: the assays were run in different laboratories.
Target: Delta-type opioid receptor (OPRD1, Homo sapiens, UniProt P41143)
Observed: ligand displacement
Tested at: 10 µM

SMILES	test	inhibition [%]
O=C(c1ccc(Cl)cc1)N(Cc1ccccc1)C1CCCCC1		33.4
CCN(CC)c1ccc(C2Nc3ccc(C(=O)c4ccccc4)cc3NC3=C2C(=O)CC(C)(C)C3)cc1 (centres unmarked)	radioligand	12
Cc1cc(-c2nc(CN3CCNCC3)no2)cc2c1C(=O)N(Cc1ccc(OC(F)(F)F)cc1)C2	radioligand	45
COc1cc(NC(C)=O)c(Cl)cc1C(=O)Nc1nccs1		20.9
CCCNc1nc2ccccc2n1Cc1ccc(Cl)cc1		-5.69
CCN(Cc1ccccc1C(F)(F)F)C(=O)C1CCN(S(=O)(=O)c2ccc3[nH]ncc3c2)CC1	radioligand	6
O=C1N=C(N2CCCCN2)S/C1=C\c1ccc(F)cc1O	radioligand	13
N#Cc1cc(Cn2c(N3CCCC3)nc3ccccc32)ccc1F		-11.4
